Laboratory results published in publication PMC11984575 (Neurobiology of Pain, 2025).
Entries after “also recorded” stand apart in the source; their conditions may differ.

Key:
[1] = test system: humanized NaV1.8 rats; experiment: CFA-induced thermal hyperalgesia; assay type: in vivo, rat; settings: one hour post dosing; for hind paw withdrawal latency vs vehicle (thermal hyperalgesia): 24 h after CFA
Outline: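 Male humanized NaV1.8 rats; baseline Hargreaves latency as mean of two trials, 20 s cutoff. CFA (50 μL, 1 mg/mL) given intraplantar into mid-plantar hind paw; latencies retested at 24 h. Rats then randomized to PO vehicle or test compound (1 or 10 mg/kg), or diclofenac 80 mg/kg ip. Latency read 1 h post-dose; blinded; n = 20/group; two-way ANOVA with Bonferroni; mean ± SD.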

[2] = test system: rat NaV1.8 channels; settings: cited from earlier work; for potency in rats: ref Gilchrist et al., 2024, Osteen et al., 2025
[3] = test system: humanized NaV1.8 rats; experiment: Capsaicin nocifensive behavior; assay type: in vivo, rat
Outline: (§1)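 Male rats, humanized or wild-type Sprague-Dawley, acclimated to chamber twice beforehand and 15 min on test day. Test compound given PO 1 h before intradermal capsaicin (25 μL, 0.01 %, in ethanol/Tween80/saline 20:7:73) into left hind paw. Flinches counted over 5 min; blinded, randomized order. Wild-type: n = 10/group, Student's t-test. Humanized dose-response: per-animal % inhibition of vehicle mean fitted against unbound plasma level (tail-vein blood post-test) for in vivo IC50.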

[4] = target: T1, human NaV1.8 (Homo sapiens, UniProt Q9Y5Y9); assay type: cell-based
T1 sequence (Q9Y5Y9 whole entry): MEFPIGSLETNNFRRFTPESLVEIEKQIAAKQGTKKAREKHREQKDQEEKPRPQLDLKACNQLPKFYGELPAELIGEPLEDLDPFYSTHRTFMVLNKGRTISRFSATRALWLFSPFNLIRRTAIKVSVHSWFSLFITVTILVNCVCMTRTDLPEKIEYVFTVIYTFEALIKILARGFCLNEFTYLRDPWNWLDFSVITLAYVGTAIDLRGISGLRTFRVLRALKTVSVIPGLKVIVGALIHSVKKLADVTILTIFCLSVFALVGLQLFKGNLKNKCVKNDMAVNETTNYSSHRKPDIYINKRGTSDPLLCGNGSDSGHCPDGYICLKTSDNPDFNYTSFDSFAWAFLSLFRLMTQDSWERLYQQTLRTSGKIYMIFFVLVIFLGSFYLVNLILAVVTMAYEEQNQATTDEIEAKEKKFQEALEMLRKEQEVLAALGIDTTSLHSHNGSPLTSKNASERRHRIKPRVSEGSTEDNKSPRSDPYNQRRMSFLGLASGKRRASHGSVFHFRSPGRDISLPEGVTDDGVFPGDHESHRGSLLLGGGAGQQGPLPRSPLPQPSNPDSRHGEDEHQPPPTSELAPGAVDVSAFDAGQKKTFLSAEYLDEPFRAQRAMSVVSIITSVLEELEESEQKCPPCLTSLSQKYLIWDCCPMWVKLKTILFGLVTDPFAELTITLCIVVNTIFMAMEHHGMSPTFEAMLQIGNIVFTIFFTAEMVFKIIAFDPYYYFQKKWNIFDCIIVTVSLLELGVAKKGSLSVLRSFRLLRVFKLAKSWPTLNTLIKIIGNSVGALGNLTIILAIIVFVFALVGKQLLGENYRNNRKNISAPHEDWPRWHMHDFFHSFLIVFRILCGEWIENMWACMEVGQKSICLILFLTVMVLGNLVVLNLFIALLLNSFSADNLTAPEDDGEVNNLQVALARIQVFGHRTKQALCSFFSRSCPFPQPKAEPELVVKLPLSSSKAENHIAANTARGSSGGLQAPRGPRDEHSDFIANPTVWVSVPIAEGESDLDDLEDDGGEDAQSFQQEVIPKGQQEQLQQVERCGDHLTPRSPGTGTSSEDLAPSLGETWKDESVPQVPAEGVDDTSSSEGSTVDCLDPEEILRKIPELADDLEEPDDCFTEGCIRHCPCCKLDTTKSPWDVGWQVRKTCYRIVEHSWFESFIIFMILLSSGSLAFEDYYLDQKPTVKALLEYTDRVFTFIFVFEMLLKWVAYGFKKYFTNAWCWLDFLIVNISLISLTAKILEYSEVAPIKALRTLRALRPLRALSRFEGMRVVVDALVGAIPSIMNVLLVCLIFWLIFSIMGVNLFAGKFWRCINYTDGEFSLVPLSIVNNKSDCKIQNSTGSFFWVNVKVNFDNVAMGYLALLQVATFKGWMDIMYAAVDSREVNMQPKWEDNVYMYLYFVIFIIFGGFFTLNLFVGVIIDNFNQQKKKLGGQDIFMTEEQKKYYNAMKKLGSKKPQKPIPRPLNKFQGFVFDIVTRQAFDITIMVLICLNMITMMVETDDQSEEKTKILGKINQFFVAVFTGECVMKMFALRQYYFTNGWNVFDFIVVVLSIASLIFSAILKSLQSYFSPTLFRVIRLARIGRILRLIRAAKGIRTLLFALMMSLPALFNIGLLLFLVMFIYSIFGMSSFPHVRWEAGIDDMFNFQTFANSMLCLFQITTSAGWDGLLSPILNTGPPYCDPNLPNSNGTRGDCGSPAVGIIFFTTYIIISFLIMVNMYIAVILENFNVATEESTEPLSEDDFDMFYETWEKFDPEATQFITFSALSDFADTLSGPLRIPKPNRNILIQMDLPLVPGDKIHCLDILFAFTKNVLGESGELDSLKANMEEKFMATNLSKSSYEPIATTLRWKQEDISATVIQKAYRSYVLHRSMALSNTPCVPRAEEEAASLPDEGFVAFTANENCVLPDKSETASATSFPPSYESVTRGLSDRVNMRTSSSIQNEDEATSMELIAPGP

[5] = target: Chimera B: NaV1.8(1–718) – NaV1.5(771–803) – NaV1.8(752–1956) (Homo sapiens, UniProt Q14524+Q9Y5Y9); experiment: QPatch II sodium currents of chimeric NaV channel in FS-293 HEK cells; assay type: cell-based; settings: VSDIIS3 of NaV1.5 in NaV1.8
Outline: (§2)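 Chimeric NaV1.5/NaV1.8 constructs electroporated into FS-293 HEK cells; currents recorded on QPatch II. External (mM): 150 NaCl, 5 KCl, 2 CaCl2, 1 MgCl2, 10 HEPES, 12 dextrose, pH 7.3 (NaOH), 330 Osm. Steps from −90 to +10 mV; IC50 by non-linear regression, bounds 0–1, Hill slope free.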

[6] = target: human NaV1.4 (Homo sapiens, UniProt P35499); experiment: Automated patch clamp; assay type: cell-based; settings: vs human NaV1.8
[7] = test system: humanized NaV1.8 rats; experiment: Spinal nerve ligation; assay type: in vivo, rat; settings: one-hour post-dosing
Outline: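 Male humanized NaV1.8 rats; baseline von Frey PWT (Up-Down, plantar) <9 g excluded. Under isoflurane, L6 transverse process removed; L5 spinal nerve tightly ligated and cut. After 1 week, PWT >6 g excluded. Day 1: PO vehicle (10 % Tween 80) or 10 mg/kg; after 4-day washout and reassessment, PO vehicle or 1 mg/kg. PWT read 1 h post-dose; blinded; mixed-effects model, Bonferroni; mean ± SD.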

[8] = target: T1, human NaV1.8; experiment: Automated patch clamp; assay type: cell-based; settings: train of 10 pulses at 1 Hz vs first pulse
[9] = target: human NaV1.6 (Homo sapiens, UniProt Q9UQD0); experiment: Automated patch clamp; assay type: cell-based
[10] = target: human NaV1.5 (Homo sapiens, UniProt Q14524); experiment: Automated patch clamp; assay type: cell-based
[11] = Total plasma exposure in CFA and SNL studies; assay type: in vivo, rat; settings: for Total plasma exposure: SNL study, approximately 1-hour post-dosing; for concentration at 4 h: rat, plasma, po
Outline: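 Tail-vein blood for total plasma levels after PO test compound (1 or 10 mg/kg): in CFA rats at 4 h post-dose, in SNL rats right after mechanical testing, about 1 h post-dose.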

[12] = target: rodent NaV1.8 channel (Rattus norvegicus, UniProt Q62968); assay type: cell-based
[13] = target: human NaV1.9 (Homo sapiens, UniProt Q9UI33); experiment: Automated patch clamp; assay type: cell-based
[14] = target: Chimera A: NaV1.5(1–770) – NaV1.8(719–751) – NaV1.5(804–2015) (Homo sapiens, UniProt Q14524+Q9Y5Y9); experiment: QPatch II sodium currents of chimeric NaV channel in FS-293 HEK cells; assay type: cell-based
Outline: as §2

[15] = target: human NaV1.3 (Homo sapiens, UniProt Q9NY46); experiment: Automated patch clamp; assay type: cell-based
[16] = target: human NaV1.1 (Homo sapiens, UniProt P35498); experiment: Automated patch clamp; assay type: cell-based
[17] = target: human NaV1.7 (Homo sapiens, UniProt Q15858); experiment: Automated patch clamp; assay type: cell-based
[18] = test system: wild-type Sprague-Dawley rats; experiment: Capsaicin nocifensive behavior; assay type: in vivo, rat; settings: 10 mg/kg PO, 1 h before capsaicin
Outline: as §1

[19] = Rat plasma protein binding; assay type: in vitro ADME
[20] = target: Chimera 2: NaV1.8(1–399) – NaV1.5(416–1199) – NaV1.8(1148–1956) (Homo sapiens, UniProt Q14524+Q9Y5Y9); experiment: QPatch II sodium currents of chimeric NaV channel in FS-293 HEK cells; assay type: cell-based; settings: VSDII of NaV1.5 swapped into NaV1.8
Outline: as §2

[21] = target: human NaV1.2 (Homo sapiens, UniProt Q99250); experiment: Automated patch clamp; assay type: cell-based
[22] = target: Chimera 1: NaV1.5(1–711) – NaV1.8(660–890) – NaV1.5(940–2015) (Homo sapiens, UniProt Q14524+Q9Y5Y9); experiment: QPatch II sodium currents of chimeric NaV channel in FS-293 HEK cells; assay type: cell-based
Chain of Chimera 1: NaV1.5(1–711) – NaV1.8(660–890) – NaV1.5(940–2015) (Q14524 1-711, change not shown): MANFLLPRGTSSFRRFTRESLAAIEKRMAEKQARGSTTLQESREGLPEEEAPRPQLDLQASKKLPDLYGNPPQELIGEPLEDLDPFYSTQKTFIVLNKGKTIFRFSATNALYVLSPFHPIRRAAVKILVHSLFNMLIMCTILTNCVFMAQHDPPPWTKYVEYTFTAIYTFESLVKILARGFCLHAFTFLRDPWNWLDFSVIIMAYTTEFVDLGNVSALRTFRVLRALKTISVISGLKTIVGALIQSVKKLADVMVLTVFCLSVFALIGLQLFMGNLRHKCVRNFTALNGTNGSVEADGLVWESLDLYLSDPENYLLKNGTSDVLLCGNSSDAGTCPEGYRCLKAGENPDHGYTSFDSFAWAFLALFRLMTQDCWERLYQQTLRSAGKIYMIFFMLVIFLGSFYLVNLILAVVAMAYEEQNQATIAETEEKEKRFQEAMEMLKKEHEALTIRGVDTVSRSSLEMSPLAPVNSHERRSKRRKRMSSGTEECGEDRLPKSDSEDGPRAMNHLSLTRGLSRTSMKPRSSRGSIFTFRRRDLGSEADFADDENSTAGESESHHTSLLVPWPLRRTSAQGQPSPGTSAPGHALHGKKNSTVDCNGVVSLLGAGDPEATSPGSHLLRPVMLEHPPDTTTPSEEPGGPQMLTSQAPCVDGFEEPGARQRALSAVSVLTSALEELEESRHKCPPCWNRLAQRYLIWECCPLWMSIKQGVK
Chain of Chimera 1: NaV1.5(1–711) – NaV1.8(660–890) – NaV1.5(940–2015) (Q9Y5Y9 660-890, change not shown): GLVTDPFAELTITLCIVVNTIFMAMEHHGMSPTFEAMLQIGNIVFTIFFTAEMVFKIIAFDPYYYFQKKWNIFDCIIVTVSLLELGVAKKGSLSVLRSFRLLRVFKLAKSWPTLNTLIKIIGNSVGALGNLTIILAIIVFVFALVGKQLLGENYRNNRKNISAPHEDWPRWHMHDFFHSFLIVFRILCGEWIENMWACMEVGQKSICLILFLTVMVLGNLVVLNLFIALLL
Chain of Chimera 1: NaV1.5(1–711) – NaV1.8(660–890) – NaV1.5(940–2015) (Q14524 940-2015 isoform Q14524-2): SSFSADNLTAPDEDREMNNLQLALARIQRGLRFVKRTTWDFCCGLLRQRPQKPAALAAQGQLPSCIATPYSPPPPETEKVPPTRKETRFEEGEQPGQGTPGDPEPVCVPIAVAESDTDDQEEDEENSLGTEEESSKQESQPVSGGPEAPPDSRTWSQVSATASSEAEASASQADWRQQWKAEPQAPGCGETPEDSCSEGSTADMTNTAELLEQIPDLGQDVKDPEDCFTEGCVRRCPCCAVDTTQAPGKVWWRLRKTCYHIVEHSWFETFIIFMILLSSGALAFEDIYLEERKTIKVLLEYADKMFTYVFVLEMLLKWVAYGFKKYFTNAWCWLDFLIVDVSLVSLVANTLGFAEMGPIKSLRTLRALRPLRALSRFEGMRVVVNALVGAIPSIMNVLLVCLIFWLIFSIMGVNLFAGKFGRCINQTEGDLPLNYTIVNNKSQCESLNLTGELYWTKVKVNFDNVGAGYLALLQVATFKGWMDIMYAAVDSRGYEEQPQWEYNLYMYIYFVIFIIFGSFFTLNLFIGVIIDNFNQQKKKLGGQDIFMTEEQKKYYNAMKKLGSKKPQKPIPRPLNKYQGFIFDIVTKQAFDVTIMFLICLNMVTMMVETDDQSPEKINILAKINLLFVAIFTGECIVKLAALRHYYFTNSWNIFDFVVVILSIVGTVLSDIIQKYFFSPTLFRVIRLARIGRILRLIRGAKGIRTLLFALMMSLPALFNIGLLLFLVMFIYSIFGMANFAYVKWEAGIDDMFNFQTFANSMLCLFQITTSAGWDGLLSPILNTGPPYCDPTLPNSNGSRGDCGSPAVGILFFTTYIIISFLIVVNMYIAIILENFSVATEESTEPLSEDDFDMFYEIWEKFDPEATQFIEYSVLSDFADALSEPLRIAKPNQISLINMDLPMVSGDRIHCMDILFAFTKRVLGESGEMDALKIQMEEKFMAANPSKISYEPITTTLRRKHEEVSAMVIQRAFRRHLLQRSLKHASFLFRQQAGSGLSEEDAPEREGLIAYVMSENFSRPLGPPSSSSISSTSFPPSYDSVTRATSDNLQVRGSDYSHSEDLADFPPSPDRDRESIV
Outline: as §2

[23] = test system: all other recombinant human NaV channel isoforms; settings: highest concentrations tested (30–34 uM); ref Vardigan et al., 2024; cited from earlier work
[24] = test system: rat SNL model; settings: cited from earlier work
[25] = test system: NaV1.8; settings: blocks more current as stimulation rate increases; ref Payne et al., 2015; cited from earlier work

Q: With `O=C(O)Cc1ccccc1Nc1c(Cl)cccc1Cl` [Diclofenac, reference compound] as the compound, how does the “thermal hyperalgesia vs vehicle” value ([1]; 80 mg/kg intraperitoneal, positive control) read?
A: reversed thermal hyperalgesia

Q: For `Cc1cc(F)ccc1Oc1ncc(C(F)(F)F)cc1C(=O)Nc1cccc([S@](C)(=N)=O)c1` [LTGO-33], which potency in rats [2] is on record?
A: reduced potency in rats

Q: With `Cc1ccc(C(=O)Nc2ccnc(S(N)(=O)=O)c2)c(N2CCCC(F)(F)CC2)n1` [MSD199, 2-(4,4-difluoroazepan-1-yl)-6-methyl-N-(2-sulfamoylpyridin-4-yl)-nicotinamide] as the compound, how does the “nocifensive responses vs vehicle, dose-response” value (shortened to “nocifensive responses vs vehicle”) ([3]; 1 mg/kg PO (Fig. 2C)) read?
A: significantly lower than vehicle

Q: What about the “nocifensive responses vs vehicle” value ([3]; 3 mg/kg PO (Fig. 2C)) of the same compound?
A: significantly lower than vehicle

Q: What about the “nocifensive responses vs vehicle” value ([3]; 10 mg/kg PO (Fig. 2C)) of the same compound?
A: significantly lower than vehicle

Q: What about the “effect on capsaicin-induced nocifensive behavior” value ([3]; 10 mg/kg PO, 1 h before capsaicin (Fig. 2B), 10 mg/kg) of the same compound?
A: significantly blocked

Q: And the IC50 [4]?
A: 0.0056 µM

Q: What about the “potency, Chimera B” value [5] of the same compound?
A: abolished the potency

Q: What about the “selectivity over recombinant human NaV1.4 channel” value [6] of the same compound?
A: ~2000 fold

Q: What about the “hind paw withdrawal latency vs vehicle (thermal hyperalgesia)” value ([1]; 1 mg/kg PO) of the same compound?
A: but not at 1 mg/kg, significantly increased

Q: And the “hind paw withdrawal latency vs vehicle (thermal hyperalgesia)” value ([1]; 10 mg/kg PO)?
A: significantly increased

Q: And the “paw withdrawal thresholds vs vehicle (mechanical allodynia)” value ([7]; 1 mg/kg PO)?
A: no significant antiallodynic effects; also recorded: did not significantly alter paw withdrawal thresholds

Q: What about the “paw withdrawal thresholds vs vehicle (mechanical allodynia)” value ([7]; 10 mg/kg PO) of the same compound?
A: demonstrated significant antiallodynic effects; also recorded: significant reversal of mechanical allodynia

Q: And the frequency dependency [8]?
A: does not display frequency dependency

Q: And the IC50 [9]?
A: > 33.6 µM

Q: What about the IC50 [10] of the same compound?
A: > 33.6 µM

Q: What about the Total plasma exposure ([11]; 1 mg/kg PO) of the same compound?
A: 73.06 ± 4.71 nM

Q: What about the Total plasma exposure ([11]; 10 mg/kg PO) of the same compound?
A: 1117 ± 84.19 nM

Q: What about the concentration at 4 h ([11]; 1 mg/kg) of the same compound?
A: 20.1 ± 5.1 nM

Q: And the concentration at 4 h ([11]; 10 mg/kg)?
A: 199 ± 27.3 nM

Q: What about the IC50 [12] of the same compound?
A: 4.83 µM

Q: What about the IC50 [13] of the same compound?
A: > 33 µM

Q: And the IC50 [14]?
A: 0.0086 µM

Q: What about the IC50 [15] of the same compound?
A: > 33.6 µM

Q: What about the IC50 [16] of the same compound?
A: > 33.6 µM

Q: And the IC50 [17]?
A: > 33.6 µM

Q: What about the “effect on capsaicin-induced nocifensive behavior” value [18] of the same compound?
A: had no effect; also recorded: no observable impact

Q: And the fraction unbound [19]?
A: 0.15

Q: And the “sodium current inhibition, Chimera 2” value [20]?
A: disruption of sodium current inhibition

Q: And the IC50 [21]?
A: > 33.6 µM

Q: What about the IC50 [22] of the same compound?
A: 0.0011 µM

Q: And the “inhibition of all other recombinant human NaV channel isoforms” value [23]?
A: no inhibition

Q: Which results are given for `COc1cc(NC(=O)c2ccc(-c3ccc(Cl)cc3)o2)cc(OC)c1` [Molecule A-803467]?
A: SNL-induced mechanical allodynia ([24]; rodents, ref Jarvis et al., 2007): demonstrated reversal of SNL-induced mechanical allodynia; potency in wildtype rodents ([2]; ref Jarvis et al., 2007): exhibited reduced potency in wildtype rodents

Q: What does the source list for `CNC(=O)c1ccc(-c2cc(Cl)cc(Cl)c2Cl)c(N)n1` [PF-01247324]?
A: neuropathic pain in rat SNL model ([24]; rat, ref Payne et al., 2015): reversed neuropathic pain in the rat SNL model; frequency dependency [25]: demonstrates frequency dependency

Q: With `COc1c([C@H]2[C@H](C(=O)Nc3ccnc(C(N)=O)c3)O[C@@](C)(C(F)(F)F)[C@H]2C)ccc(F)c1F` [VX-548] as the compound, how does the potency in rats [2] read?
A: reduced potency in rats
